Experimental data taken from ChEMBL document CHEMBL4304834, “3-Amino-chromanes and Tetrahydroquinolines as Selective 5-HT2B, 5-HT7, or σ1 Receptor Ligands” (ACS Med Chem Lett, 2019).

Tests used:
[1] = molecular target: Beta-1 adrenergic receptor (Homo sapiens, UniProt P08588); assay: Displacement of [125I]-pindolol from human recombinant adrenergic Beta1 receptor expressed in Flp-In CHO cells after 90 mins by microbeta scintillation counting method; assay type: cell-based
Procedure, shortened: (§1)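 Radioligand binding run by the NIMH Psychoactive Drug Screening Program. […] Otherwise Ki comes from sigmoidal curve fits of triplicate measurements in a single experiment, or is averaged over repeated experiments each run in triplicate.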

[2] = molecular target: D(2) dopamine receptor (Homo sapiens, UniProt P14416); assay: Displacement of [3H]-N-methylspiperone from human recombinant dopamine D2 receptor expressed in stable fibroblast cells after 90 mins by microbeta scintillation counting method; assay type: cell-based; procedure, shortened: as §1
[3] = molecular target: GABA-A receptor; anion channel; assay: Displacement of [3H]-Muscimol from GABAA receptor in rat brain incubated for 90 mins by microbeta scintillation counting method; assay type: tissue-based
Procedure, shortened: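 Radioligand binding run by the NIMH Psychoactive Drug Screening Program. Otherwise Ki comes from sigmoidal curve fits of triplicate measurements in a single experiment, or is averaged over repeated experiments each run in triplicate.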

[4] = molecular target: Mu-type opioid receptor (Homo sapiens, UniProt P35372); assay: Displacement of [3H]-DAMGO from human recombinant MOR receptor expressed in stable HEK cells after 90 mins by microbeta scintillation counting method; assay type: cell-based; procedure, shortened: as §1
[5] = molecular target: T1, Muscarinic acetylcholine receptor M4 (Homo sapiens) (UniProt P08173); assay: Displacement of [3H]-QNB/[3H]-NMS from human recombinant Muscarinic acetylcholine M4 receptor expressed in stable CHO cells at 10 uM after 90 mins by microbeta scintillation counting method relative to control; assay type: cell-based
T1 sequence (whole entry): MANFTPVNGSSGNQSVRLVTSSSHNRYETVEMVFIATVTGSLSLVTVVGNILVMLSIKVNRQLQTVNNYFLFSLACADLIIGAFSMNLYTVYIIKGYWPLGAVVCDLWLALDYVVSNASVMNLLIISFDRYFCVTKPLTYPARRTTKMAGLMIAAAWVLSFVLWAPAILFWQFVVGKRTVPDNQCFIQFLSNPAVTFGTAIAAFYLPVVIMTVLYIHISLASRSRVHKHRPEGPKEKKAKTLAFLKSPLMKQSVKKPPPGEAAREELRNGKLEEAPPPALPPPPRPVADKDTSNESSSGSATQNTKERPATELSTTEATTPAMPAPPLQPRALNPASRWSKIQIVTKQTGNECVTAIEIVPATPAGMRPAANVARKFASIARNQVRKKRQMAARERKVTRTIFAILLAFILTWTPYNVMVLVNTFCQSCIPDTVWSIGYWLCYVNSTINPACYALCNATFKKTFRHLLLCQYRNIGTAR

[6] = molecular target: T2, Muscarinic acetylcholine receptor M5 (Homo sapiens, UniProt P08912); assay: Displacement of [3H]-QNB/[3H]-NMS from human recombinant Muscarinic acetylcholine M5 receptor expressed in stable CHO cells after 90 mins by microbeta scintillation counting method; assay type: cell-based
T2 sequence (P08912 whole entry): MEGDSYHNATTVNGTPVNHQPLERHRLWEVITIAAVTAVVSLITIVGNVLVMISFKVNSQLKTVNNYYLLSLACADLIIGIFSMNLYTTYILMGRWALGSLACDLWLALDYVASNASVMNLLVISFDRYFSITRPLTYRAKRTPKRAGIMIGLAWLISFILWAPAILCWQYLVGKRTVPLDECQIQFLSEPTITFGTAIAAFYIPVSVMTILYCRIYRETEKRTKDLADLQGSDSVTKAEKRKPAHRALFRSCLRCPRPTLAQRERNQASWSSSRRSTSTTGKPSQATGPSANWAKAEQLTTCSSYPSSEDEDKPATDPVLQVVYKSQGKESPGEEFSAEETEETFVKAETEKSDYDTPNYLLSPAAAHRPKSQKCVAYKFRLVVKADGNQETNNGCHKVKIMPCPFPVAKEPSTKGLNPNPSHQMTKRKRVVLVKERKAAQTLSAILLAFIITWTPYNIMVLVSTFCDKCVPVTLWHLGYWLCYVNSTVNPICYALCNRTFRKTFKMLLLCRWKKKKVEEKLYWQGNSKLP
Procedure, shortened: (§2)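 Radioligand binding was run by the NIMH Psychoactive Drug Screening Program. Compounds were first screened at 10 μM. Those giving ≥50% binding were taken to full competition curves. Ki is reported as pKi from a sigmoidal curve fit of triplicate measurements in a single experiment; the error is the curve-fit error.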

[7] = molecular target: D(1A) dopamine receptor (Homo sapiens, UniProt P21728); assay: Displacement of [3H]-SCH23390 from human recombinant dopamine D1 receptor expressed in HEKT cells at 10 uM after 90 mins by microbeta scintillation counting method relative to control; assay type: cell-based
[8] = molecular target: 5-hydroxytryptamine receptor 1D (Homo sapiens, UniProt P28221); assay: Displacement of [3H]5-CT from human recombinant 5-HT1D receptor transiently expressed in HEKT cells at 10 uM after 90 mins by microbeta scintillation counting method relative to control; assay type: cell-based
[9] = molecular target: T3, Alpha-1A adrenergic receptor (Homo sapiens) (UniProt P35348); assay: Displacement of [3H]-Prazosin from human recombinant adrenergic alpha1A receptor expressed in cells at 10 uM after 90 mins by microbeta scintillation counting method relative to control; assay type: cell-based
T3 sequence (whole entry): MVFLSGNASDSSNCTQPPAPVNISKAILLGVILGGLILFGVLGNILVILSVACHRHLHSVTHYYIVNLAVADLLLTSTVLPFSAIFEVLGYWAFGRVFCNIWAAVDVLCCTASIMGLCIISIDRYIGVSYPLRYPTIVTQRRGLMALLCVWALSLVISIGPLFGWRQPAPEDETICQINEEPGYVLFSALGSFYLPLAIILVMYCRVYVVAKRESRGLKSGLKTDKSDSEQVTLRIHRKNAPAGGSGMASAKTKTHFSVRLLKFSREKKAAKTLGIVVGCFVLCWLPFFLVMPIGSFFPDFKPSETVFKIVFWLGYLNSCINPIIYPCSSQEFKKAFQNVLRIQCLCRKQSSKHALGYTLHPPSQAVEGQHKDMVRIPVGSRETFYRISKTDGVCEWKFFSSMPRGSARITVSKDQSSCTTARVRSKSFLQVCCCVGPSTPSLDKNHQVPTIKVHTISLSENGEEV

[10] = molecular target: T4, Alpha-1A adrenergic receptor (Homo sapiens, UniProt P35348); assay: Displacement of [3H]-Prazosin from human recombinant adrenergic alpha1A receptor expressed in cells after 90 mins by microbeta scintillation counting method; assay type: cell-based; procedure, shortened: as §2
T4 sequence (P35348 whole entry): T3 sequence (whole entry)

[11] = molecular target: Histamine H3 receptor (Homo sapiens, UniProt Q9Y5N1); assay: Displacement of [3H]-alpha-methylhistamine from human recombinant histamine H3 receptor expressed in Flp-In HEK cells after 90 mins by microbeta scintillation counting method; assay type: cell-based; procedure, shortened: as §2
Histamine H3 receptor, sequence (Q9Y5N1 whole entry): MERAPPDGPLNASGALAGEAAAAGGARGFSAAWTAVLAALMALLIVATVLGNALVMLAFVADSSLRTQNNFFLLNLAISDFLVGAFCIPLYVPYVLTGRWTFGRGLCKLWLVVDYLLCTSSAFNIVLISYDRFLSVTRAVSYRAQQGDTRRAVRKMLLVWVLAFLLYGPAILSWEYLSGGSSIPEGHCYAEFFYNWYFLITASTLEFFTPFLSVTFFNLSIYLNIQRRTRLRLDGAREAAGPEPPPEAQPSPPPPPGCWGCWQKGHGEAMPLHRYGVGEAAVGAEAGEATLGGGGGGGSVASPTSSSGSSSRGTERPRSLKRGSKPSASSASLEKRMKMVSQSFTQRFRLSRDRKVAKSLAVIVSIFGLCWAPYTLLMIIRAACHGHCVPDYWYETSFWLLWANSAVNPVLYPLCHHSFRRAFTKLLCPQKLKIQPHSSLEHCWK

D(2) dopamine receptor, sequence (P14416 whole entry): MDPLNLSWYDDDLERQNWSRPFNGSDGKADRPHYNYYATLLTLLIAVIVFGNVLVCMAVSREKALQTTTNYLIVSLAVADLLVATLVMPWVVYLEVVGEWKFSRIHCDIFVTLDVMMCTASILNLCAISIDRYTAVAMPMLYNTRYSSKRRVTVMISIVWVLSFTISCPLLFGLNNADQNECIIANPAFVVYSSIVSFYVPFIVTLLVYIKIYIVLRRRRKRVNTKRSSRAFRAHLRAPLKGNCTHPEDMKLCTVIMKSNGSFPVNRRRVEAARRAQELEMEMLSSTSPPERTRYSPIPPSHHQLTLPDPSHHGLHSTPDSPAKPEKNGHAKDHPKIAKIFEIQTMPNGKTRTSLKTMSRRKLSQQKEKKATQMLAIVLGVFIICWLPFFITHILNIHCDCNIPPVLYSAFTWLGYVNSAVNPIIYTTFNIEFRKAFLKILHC
Mu-type opioid receptor, sequence (P35372 whole entry): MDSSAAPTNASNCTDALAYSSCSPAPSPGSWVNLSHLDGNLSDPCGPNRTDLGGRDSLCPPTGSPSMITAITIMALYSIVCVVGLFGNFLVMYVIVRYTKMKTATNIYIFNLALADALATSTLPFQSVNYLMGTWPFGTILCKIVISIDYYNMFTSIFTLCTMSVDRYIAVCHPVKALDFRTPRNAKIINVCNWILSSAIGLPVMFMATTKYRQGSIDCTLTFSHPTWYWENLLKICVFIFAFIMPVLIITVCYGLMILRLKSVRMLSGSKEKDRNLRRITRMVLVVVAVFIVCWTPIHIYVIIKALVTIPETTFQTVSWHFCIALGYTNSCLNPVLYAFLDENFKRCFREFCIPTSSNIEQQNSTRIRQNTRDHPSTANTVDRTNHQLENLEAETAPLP
D(1A) dopamine receptor, sequence (P21728 whole entry): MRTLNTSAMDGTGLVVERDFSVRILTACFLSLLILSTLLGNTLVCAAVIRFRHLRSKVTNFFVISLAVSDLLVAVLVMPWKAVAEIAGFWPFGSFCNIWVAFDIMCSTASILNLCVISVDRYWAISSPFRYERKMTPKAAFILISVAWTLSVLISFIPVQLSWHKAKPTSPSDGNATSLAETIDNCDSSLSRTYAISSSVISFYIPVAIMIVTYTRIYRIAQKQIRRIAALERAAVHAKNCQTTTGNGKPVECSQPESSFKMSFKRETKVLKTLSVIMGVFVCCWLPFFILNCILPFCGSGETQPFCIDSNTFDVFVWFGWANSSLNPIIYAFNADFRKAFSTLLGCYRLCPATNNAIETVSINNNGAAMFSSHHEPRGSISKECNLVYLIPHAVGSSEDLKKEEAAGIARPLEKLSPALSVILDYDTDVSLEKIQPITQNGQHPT
Beta-1 adrenergic receptor, sequence (P08588 whole entry): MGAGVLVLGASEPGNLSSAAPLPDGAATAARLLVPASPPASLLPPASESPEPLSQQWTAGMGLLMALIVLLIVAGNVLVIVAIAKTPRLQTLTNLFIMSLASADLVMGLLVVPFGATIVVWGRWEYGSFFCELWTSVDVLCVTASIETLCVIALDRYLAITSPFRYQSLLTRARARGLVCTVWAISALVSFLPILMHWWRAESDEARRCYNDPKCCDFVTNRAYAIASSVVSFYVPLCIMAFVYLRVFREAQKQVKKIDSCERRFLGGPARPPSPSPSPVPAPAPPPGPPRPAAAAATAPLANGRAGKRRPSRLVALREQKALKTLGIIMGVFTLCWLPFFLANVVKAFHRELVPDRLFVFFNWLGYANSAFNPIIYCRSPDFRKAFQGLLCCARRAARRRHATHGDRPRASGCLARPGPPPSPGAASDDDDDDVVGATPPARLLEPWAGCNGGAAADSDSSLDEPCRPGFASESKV
5-hydroxytryptamine receptor 1D, sequence (P28221 whole entry): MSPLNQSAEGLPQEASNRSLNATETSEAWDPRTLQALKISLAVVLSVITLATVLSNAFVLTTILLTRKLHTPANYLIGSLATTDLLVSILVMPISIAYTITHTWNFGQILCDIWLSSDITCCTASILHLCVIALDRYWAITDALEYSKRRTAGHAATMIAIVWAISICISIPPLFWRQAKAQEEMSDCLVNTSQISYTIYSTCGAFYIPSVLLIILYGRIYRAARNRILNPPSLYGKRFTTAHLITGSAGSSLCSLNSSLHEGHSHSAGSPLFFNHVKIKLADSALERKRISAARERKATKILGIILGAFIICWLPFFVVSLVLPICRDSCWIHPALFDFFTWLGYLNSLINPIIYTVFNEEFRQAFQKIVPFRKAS

Compound | Ki [1] | Ki [2] | pKi [3] | Ki [4] | inhibition [5] | Ki [6] | inhibition [7] | inhibition [8] | inhibition [9] | Ki [10] | Ki [11]
COc1cc(OC)c2c(c1)OC[C@@]1(C)NCC[C@@H]21 (racemic) | 1 µM | > 10 µM | < 5 | > 10 µM | < 50% | > 10 µM | < 50% | < 50% | < 50% | > 10 µM | 
C[C@@]12CN(c3ccccc3)c3ccccc3[C@@H]1CCN2 (racemic) | 3.16 µM | > 10 µM |  | > 10 µM |  | > 10 µM |  |  |  | > 10 µM | 
CC[C@H]1c2cc(OC)ccc2CC[C@@]1(C)N (racemic) | > 10 µM | > 10 µM | < 5 | 2 µM | < 50% | > 10 µM | < 50% | < 50% | < 50% | > 10 µM | > 10 µM
CC[C@H]1c2cc(C)ccc2OC[C@@]1(C)N (racemic) | > 10 µM | > 10 µM | < 5 | > 10 µM | < 50% | > 10 µM | < 50% | < 50% | < 50% | > 10 µM | > 10 µM
CC[C@H]1c2ccccc2N(c2ccccc2)C[C@@]1(C)N (racemic) | > 10 µM | > 10 µM |  | > 10 µM |  | > 10 µM |  |  |  | 1.58 µM | 3.98 µM
